Columns and labels:
[1] = target: Adrenergic receptor alpha-1 (Rattus norvegicus) (UniProt P15823+P23944+P43140); assay: Agonism at alpha-1 adrenergic receptor, determined as the dose required to produce a two fold shift of the cirazoline on diastolic blood pressure.; format: functional, tissue-based; settings: Artery
[2] = test system: Adrenergic receptor alpha-2 (Rattus norvegicus); assay: Agonism at alpha-2 adrenergic receptor, determined as dose required to produce a two fold shift of the cumulative dose-response curve to UK-14304 on the twitch response in rat vas deferens.
Rattus norvegicus [3] = assay: In vivo antagonist dose producing two fold shift of UK-14,304 in pithed rats. (prejunctional)
Rattus norvegicus [4] = assay: In vivo ED40 is the raising diastolic blood pressure by 40 mm Hg in pithed rats. (postjunctional); format: functional; settings: Artery
Method in brief: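 Pithed rats, compound given iv in cumulative doses. ED40 is the dose (μg/kg) raising diastolic blood pressure by 40 mmHg. Separate groups of rats (n = 4-6).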

Rattus norvegicus [5] = assay: In vivo antagonist dose producing two fold shift of cirazoline in pithed rats. (postjunctional); AG- agonist; format: functional, organism-based; settings: filed as agonist
Method in brief: (§1)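 Pithed rats, iv. Antagonist given before a cumulative dose-response curve to cirazoline on diastolic blood pressure. DR2 is the antagonist dose (μg/kg) giving a twofold rightward shift. Separate groups of rats (n = 4-6).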

[6] = target: T1, Adrenergic receptor alpha-1 (Rattus norvegicus, UniProt P15823+P23944+P43140); assay: Inhibition of saturable binding of [3H]prazosin to alpha1-site in rat cerebral cortical membranes.; format: cell membranes, Membrane
T1 sequence (P15823 whole entry): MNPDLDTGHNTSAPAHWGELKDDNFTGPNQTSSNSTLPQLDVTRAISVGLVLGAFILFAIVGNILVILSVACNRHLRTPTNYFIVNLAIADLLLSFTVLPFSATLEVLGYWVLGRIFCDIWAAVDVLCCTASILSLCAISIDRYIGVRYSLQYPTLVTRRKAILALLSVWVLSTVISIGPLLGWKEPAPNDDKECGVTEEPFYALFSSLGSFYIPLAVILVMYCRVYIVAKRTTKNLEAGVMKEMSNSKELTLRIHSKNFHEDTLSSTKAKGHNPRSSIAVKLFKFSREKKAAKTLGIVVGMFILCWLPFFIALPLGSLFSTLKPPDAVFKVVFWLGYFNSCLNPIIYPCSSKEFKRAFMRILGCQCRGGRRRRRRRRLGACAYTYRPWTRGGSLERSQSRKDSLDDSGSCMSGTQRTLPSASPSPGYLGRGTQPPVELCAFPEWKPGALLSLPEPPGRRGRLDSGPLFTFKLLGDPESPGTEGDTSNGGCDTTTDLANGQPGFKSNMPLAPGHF
T1 sequence (P23944 whole entry): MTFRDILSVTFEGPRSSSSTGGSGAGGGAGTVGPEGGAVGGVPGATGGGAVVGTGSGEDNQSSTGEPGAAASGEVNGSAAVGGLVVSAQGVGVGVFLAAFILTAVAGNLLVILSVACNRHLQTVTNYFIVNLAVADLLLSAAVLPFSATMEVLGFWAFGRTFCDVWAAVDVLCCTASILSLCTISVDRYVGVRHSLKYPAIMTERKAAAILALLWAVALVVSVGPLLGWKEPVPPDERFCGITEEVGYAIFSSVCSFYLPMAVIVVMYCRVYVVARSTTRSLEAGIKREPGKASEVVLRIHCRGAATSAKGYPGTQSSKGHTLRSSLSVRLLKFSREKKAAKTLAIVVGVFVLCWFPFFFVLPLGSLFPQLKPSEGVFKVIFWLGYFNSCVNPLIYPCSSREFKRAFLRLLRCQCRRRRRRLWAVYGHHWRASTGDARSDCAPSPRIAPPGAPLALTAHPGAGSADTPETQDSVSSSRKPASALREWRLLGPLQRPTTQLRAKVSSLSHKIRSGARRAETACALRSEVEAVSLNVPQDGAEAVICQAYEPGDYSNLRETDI
T1 sequence (P43140 whole entry): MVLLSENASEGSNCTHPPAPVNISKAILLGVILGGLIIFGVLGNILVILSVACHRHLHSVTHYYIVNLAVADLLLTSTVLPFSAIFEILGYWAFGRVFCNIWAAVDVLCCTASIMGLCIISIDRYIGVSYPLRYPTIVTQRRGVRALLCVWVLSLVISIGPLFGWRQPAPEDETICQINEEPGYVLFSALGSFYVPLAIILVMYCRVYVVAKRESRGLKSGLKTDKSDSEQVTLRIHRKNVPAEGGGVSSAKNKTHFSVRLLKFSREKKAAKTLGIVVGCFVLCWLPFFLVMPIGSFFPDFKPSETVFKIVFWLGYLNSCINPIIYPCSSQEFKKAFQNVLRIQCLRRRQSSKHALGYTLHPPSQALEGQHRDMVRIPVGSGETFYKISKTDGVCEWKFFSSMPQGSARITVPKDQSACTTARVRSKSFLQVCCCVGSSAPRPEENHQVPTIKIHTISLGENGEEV

[7] = target: Adrenergic receptor alpha-2 (Rattus norvegicus) (UniProt P22086+P19328+P22909); assay: Antagonism at alpha-2 adrenergic receptor, determined as dose required to produce a two fold shift of the dose-response curve to UK-14304 on the twitch response in rat vas deferens; format: functional, tissue-based
Method in brief: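 Pithed rats, iv. Antagonist given before a cumulative dose-response curve to UK-14,304 on the vas deferens twitch response. DR2 is the antagonist dose (μg/kg) giving a twofold shift of the curve. Separate groups of rats (n = 4-6).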

[8] = target: T2, Adrenergic receptor alpha-2 (Rattus norvegicus, UniProt P22086+P19328+P22909); assay: Inhibition of saturable binding of [3H]idazoxan to alpha2-site in rat cerebral cortical membranes.; format: cell membranes, Membrane
T2 sequence (P22086 whole entry): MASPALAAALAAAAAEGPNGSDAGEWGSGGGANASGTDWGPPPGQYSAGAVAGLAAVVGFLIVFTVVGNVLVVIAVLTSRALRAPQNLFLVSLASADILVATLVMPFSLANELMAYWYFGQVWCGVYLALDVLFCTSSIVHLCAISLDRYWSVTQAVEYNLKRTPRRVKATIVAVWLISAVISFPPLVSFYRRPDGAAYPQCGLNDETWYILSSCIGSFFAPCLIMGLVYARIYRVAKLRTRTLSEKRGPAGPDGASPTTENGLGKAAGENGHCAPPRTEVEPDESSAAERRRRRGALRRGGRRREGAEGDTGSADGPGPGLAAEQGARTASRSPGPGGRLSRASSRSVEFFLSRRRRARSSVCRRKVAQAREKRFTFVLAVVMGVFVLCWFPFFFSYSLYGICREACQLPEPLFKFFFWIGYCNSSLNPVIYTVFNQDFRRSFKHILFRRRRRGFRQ
T2 sequence (P19328 whole entry): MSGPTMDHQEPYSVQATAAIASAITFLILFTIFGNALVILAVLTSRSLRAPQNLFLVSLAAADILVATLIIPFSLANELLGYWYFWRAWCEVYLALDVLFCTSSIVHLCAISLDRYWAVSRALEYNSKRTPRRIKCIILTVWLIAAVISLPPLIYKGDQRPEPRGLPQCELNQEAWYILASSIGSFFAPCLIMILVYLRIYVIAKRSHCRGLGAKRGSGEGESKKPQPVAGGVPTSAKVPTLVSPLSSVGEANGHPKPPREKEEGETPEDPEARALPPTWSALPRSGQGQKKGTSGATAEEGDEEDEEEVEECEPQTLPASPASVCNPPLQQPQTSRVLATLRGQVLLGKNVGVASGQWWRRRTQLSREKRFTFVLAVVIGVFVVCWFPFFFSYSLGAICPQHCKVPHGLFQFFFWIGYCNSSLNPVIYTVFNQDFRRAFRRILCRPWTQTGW
T2 sequence (P22909 whole entry): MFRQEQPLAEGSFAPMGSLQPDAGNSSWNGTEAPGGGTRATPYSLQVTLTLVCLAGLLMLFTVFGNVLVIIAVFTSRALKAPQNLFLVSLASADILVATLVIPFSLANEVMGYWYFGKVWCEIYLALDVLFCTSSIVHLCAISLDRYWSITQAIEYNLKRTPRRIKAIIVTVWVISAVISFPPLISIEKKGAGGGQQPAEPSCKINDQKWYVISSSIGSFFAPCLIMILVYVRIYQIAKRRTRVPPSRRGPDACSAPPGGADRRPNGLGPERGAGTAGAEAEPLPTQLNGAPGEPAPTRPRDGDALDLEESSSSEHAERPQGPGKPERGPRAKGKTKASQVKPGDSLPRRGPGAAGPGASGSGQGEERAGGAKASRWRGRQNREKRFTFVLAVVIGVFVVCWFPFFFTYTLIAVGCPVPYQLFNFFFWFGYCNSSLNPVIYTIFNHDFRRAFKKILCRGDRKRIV

Rattus norvegicus [9] = assay: In vivo dose required to inhibit vas deferens contraction by 25% after pretreatment with prazosin in pithed rats. (prejunctional); ant- antagonist; format: functional, organism-based; settings: filed as antagonist
Method in brief: (§2)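 Pithed rats pretreated with prazosin (1 mg/kg). Compound given iv in cumulative doses. ED25 is the dose (μg/kg) inhibiting vas deferens contraction by 25%. Separate groups of rats (n = 4-6).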

Rattus norvegicus [10] = assay: In vivo antagonist dose producing two fold shift of cirazoline in pithed rats. (postjunctional);AG- agonist; format: functional, organism-based; settings: filed as agonist; method in brief: as §1
[11] = target: T1, Adrenergic receptor alpha-1; assay: Inhibition of saturable binding of [3H]prazosin to alpha-1 adrenergic receptor site in rat cerebral cortical membranes.; format: cell membranes, Membrane
Rattus norvegicus [12] = assay: In vivo antagonist dose producing two fold shift of cirazoline in pithed rats. (postjunctional); format: functional
Method in brief: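 Pithed rats, separate groups (n = 4-6). Cirazoline cumulative dose-response on diastolic blood pressure (postjunctional α1) was recorded with and without antagonist given iv. The antagonist dose (μg/kg, iv) giving a twofold rightward shift of the cirazoline curve was reported as DR2.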

Rattus norvegicus [13] = assay: In vivo antagonist dose producing two fold shift of cirazoline in pithed rats. […]; format: functional
Rattus norvegicus [14] = assay: In vivo dose required to inhibit vas deferens contraction by 25% after pretreatment with prazosin in pithed rats. (prejunctional); format: functional; method in brief: as §2
Rattus norvegicus [15] = assay: In vivo antagonist dose producing two fold shift of cirazoline in pithed rats. (postjunctional)

| Structure (SMILES) | Postjunctional agonist potency [1] | Prejunctional agonist potency [2] | DR2 (Rattus norvegicus [3]) | ED40 (Rattus norvegicus [4]) | ED40 (Rattus norvegicus [5]) | Ki [6] | Prejunctional antagonist potency [7] | Ki [8] | ED25 (Rattus norvegicus [9]) | ED40 (Rattus norvegicus [10]) | Ki [11] | DR2 (Rattus norvegicus [12]) | ED40 (Rattus norvegicus [13]) | ED25 (Rattus norvegicus [14]) | DR2 (Rattus norvegicus [15]) |
| --- | --- | --- | --- | --- | --- | --- | --- | --- | --- | --- | --- | --- | --- | --- | --- |
| Cl.c1ccc(N2c3ccccc3CC2C2=NCCN2)cc1 (centres undefined) | 5.3 | 0 | 0.0094 mg/kg | 1.1 µg/kg | Agonist | 8.4 nM | 0.5 | 3 nM | Antagonist |  |  |  |  |  |  |
| CN1c2cccc(Cl)c2CC1C1=NCCN1.Cl (centres undefined) | 17 | 0.29 | 0.0024 mg/kg | 0.2 µg/kg |  |  | 10 | 0.16 nM | Antagonist | Agonist | 13.1 nM |  |  |  |  |
| CCN1c2ccccc2CC1C1=NCCN1 (centres undefined) | 1.4 | 0 | 0.0016 mg/kg | 3.3 µg/kg | Agonist | 3.72 nM | 9.1 | 0.24 nM | Antagonist |  |  |  |  |  |  |
| COc1cc2nc(N3CCN(C(=O)c4ccco4)CC3)nc(N)c2cc1OC [PRAZOSIN] |  |  | 5.44 mg/kg |  |  |  |  |  |  |  |  | 0.0094 mg/kg |  |  |  |
| CN1c2ccccc2CC1C1=NCCN1 (centres undefined) | 3.8 | 0.77 |  | 0.5 µg/kg |  |  | 5.5 | 0.69 nM |  | Agonist | 3.86 nM |  | 3.7 µg/kg | 4.1 µg/kg |  |
| c1ccc2c(c1)OCC(C1=NCCN1)O2 (centres undefined) [IDAZOXAN] |  |  | 0.0202 mg/kg | 65.5 µg/kg |  |  |  |  |  |  |  |  |  |  | 1.43 mg/kg |
| CCCN1c2ccccc2CC1C1=NCCN1 (centres undefined) | 3.9 | 0 | 0.0071 mg/kg | 3.8 µg/kg | Agonist | 3.7 nM | 3.2 | 0.96 nM | Antagonist |  |  |  |  |  |  |
| CCN1c2cccc(Cl)c2CC1C1=NCCN1 (centres undefined) | 4.4 | 0.51 | 0.0015 mg/kg | 0.8 µg/kg | Agonist | 1.9 nM | 8 | 0.42 nM | Antagonist |  |  |  |  |  |  |

— ChEMBL document CHEMBL1124112, “Indoline analogues of idazoxan: potent alpha 2-antagonists and alpha 1-agonists” (J Med Chem, 1988)
